Reference: ChEMBL document CHEMBL4028832, “Design and synthesis of 1,2,3-triazolo-phenanthrene hybrids as cytotoxic agents” (Bioorg Med Chem Lett, 2017)
The source made the active and inactive calls. The rule behind the calls is not given here.

Legend:
DU-145 [1] = assay: Cell cycle arrest in human DU145 cells assessed as accumulation at G0/G1 phase at 2 uM after 24 hrs by propidium iodide staining based FACS analysis (reference value: 64.1%); assay type: functional
DU-145 [2] = assay: Induction of apoptosis in human DU145 cells assessed as chromatin condensation at 8 uM after 48 hrs by acridine orange/ethidium bromide staining-based fluorescence microscopic analysis; assay type: functional, cell-based
How it was run: (§1)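 Treated DU145 cells were double-stained with acridine orange and ethidium bromide and imaged by fluorescence microscopy. Acridine orange stains intact nuclei green; ethidium bromide stains nuclei of membrane-compromised cells red. Cells were scored for blebbing, chromatin condensation, shrinkage and apoptotic bodies versus control.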

DU-145 [3] = assay: Cell cycle arrest in human DU145 cells assessed as accumulation at S phase at 8 uM after 24 hrs by propidium iodide staining based FACS analysis (reference value: 7.93%); assay type: functional
DU-145 [4] = assay: Induction of apoptosis in human DU145 cells assessed as apoptotic body formation at 8 uM after 48 hrs by acridine orange/ethidium bromide staining-based fluorescence microscopic analysis; assay type: functional, cell-based; how it was run: as §1
Bos taurus = organism: Bos taurus; assay: Binding affinity to calf thymus DNA assessed as increase in viscosity at 5 uM by Rolling-ball viscometric method
DU-145 [5] = assay: Cell cycle arrest in human DU145 cells assessed as accumulation at G2/M phase at 1 uM after 24 hrs by propidium iodide staining based FACS analysis (reference value: 16.38%); assay type: functional
4T1 = assay: Cytotoxicity against mouse 4T1 cells after 48 hrs by MTT assay; assay type: functional, cell-based; settings: 4T1, 48 h
How it was run: (§2)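 The human cancer lines and mouse 4T1 breast cells were treated with compound for 48 h and assessed by MTT assay. IC50 is the concentration giving 50% inhibition. 5-Fluorouracil served as the MTT standard.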

DU-145 [6] = assay: Cell cycle arrest in human DU145 cells assessed as increase in accumulation at G0/G1 phase after 24 hrs by propidium iodide staining based FACS analysis; assay type: functional
DU-145 [7] = assay: Induction of apoptosis in human DU145 cells assessed as increase in intracellular reactive oxygen species after 6 hrs by DCFDA dye based spectrofluorometeric method; assay type: functional, cell-based
How it was run: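 Intracellular ROS in DU145 cells was measured by DCFDA fluorescence after 6 h of treatment at several doses. Comparators were N-acetyl cysteine pretreatment before compound and H2O2-treated cells. Values are mean ± SD of three independent experiments.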

DU-145 [8] = assay: Cell cycle arrest in human DU145 cells assessed as accumulation at S phase at 2 uM after 24 hrs by propidium iodide staining based FACS analysis (reference value: 7.93%); assay type: functional
DU-145 [9] = assay: Cell cycle arrest in human DU145 cells assessed as accumulation at G0/G1 phase at 1 uM after 24 hrs by propidium iodide staining based FACS analysis (reference value: 64.1%); assay type: functional
HeLa = assay: Cytotoxicity against human HeLa cells after 48 hrs by MTT assay; assay type: functional, cell-based; how it was run: as §2
DU-145 [10] = assay: Induction of apoptosis in human DU145 cells assessed as cell detachment at 2 to 8 uM after 48 hrs by phase contrast microscopic method; assay type: functional, cell-based
How it was run: (§3)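 Phase-contrast microscopy of DU145 cells treated at 2, 4 and 8 µM. Images were captured and scored against untreated control for cell detachment and nuclear shrinkage.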

DU-145 [11] = assay: Induction of apoptosis in human DU145 cells assessed as cell shrinkage at 8 uM after 48 hrs by acridine orange/ethidium bromide staining-based fluorescence microscopic analysis; assay type: functional; how it was run: as §1
DU-145 [12] = assay: Induction of apoptosis in human DU145 cells assessed as formation of condensed nuclei at 2 to 8 uM after 24 hrs by DAPI staining based fluorescence microscopic method
DU-145 [13] = assay: Cell cycle arrest in human DU145 cells assessed as accumulation at G2/M phase at 8 uM after 24 hrs by propidium iodide staining based FACS analysis (reference value: 16.38%); assay type: functional
DU-145 [14] = assay: Induction of apoptosis in human DU145 cells assessed as loss of mitochondrial membrane potential after 24 hrs by JC1 staining-based fluorescence microscopic method; assay type: functional, cell-based
How it was run: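 DU145 cells were treated at 2, 4 and 8 µM for 24 h and stained with JC-1. Orange aggregates mark polarised mitochondria and green monomers mark depolarised ones, imaged by fluorescence. JC-1 aggregate intensity was quantified by spectrofluorometry.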

DU-145 [15] = assay: Cell cycle arrest in human DU145 cells assessed as accumulation at S phase at 1 uM after 24 hrs by propidium iodide staining based FACS analysis (reference value: 7.93%); assay type: functional
DU-145 [16] = assay: Cell cycle arrest in human DU145 cells assessed as accumulation at G0/G1 phase at 4 uM after 24 hrs by propidium iodide staining based FACS analysis (reference value: 64.1%); assay type: functional
MDA-MB-453 = assay: Cytotoxicity against human MDA-MB-453 cells after 48 hrs by MTT assay; assay type: functional, cell-based; settings: MDA-MB-453, 48 h; how it was run: as §2
MDA-MB-231 = assay: Cytotoxicity against human MDA-MB-231 cells after 48 hrs by MTT assay; assay type: functional, cell-based; settings: MDA-MB-231, 48 h; how it was run: as §2
DU-145 [17] = assay: Induction of apoptosis in human DU145 cells assessed as membrane blebbing at 8 uM after 48 hrs by acridine orange/ethidium bromide staining-based fluorescence microscopic analysis; assay type: functional, cell-based; how it was run: as §1
PC-3 = assay: Cytotoxicity against human PC3 cells after 48 hrs by MTT assay; assay type: functional, cell-based; settings: PC-3, 48 h; how it was run: as §2
DU-145 [18] = assay: Cytotoxicity against human DU145 cells after 48 hrs by MTT assay; assay type: functional, cell-based; settings: DU-145, 48 h; how it was run: as §2
DU-145 [19] = assay: Induction of apoptosis in human DU145 cells assessed as horse shoe shaped nuclei at 2 to 8 uM after 24 hrs by DAPI staining based fluorescence microscopic method
A549 = assay: Cytotoxicity against human A549 cells after 48 hrs by MTT assay; assay type: functional, cell-based; settings: A549, 48 h; how it was run: as §2
DU-145 [20] = assay: Cell cycle arrest in human DU145 cells assessed as accumulation at G2/M phase at 2 uM after 24 hrs by propidium iodide staining based FACS analysis (reference value: 16.38%); assay type: functional
BT-549 = assay: Cytotoxicity against human BT549 cells after 48 hrs by MTT assay; assay type: functional, cell-based; settings: BT-549, 48 h; how it was run: as §2
DU-145 [21] = assay: Induction of apoptosis in human DU145 cells assessed as nuclear shrinkage at 2 to 8 uM after 48 hrs by phase contrast microscopic method; assay type: functional, cell-based; how it was run: as §3
DU-145 [22] = assay: Cell cycle arrest in human DU145 cells assessed as accumulation at S phase at 4 uM after 24 hrs by propidium iodide staining based FACS analysis (reference value: 7.93%); assay type: functional
DU-145 [23] = assay: Cell cycle arrest in human DU145 cells assessed as accumulation at G0/G1 phase at 8 uM after 24 hrs by propidium iodide staining based FACS analysis (reference value: 64.1%); assay type: functional
DU-145 [24] = assay: Cell cycle arrest in human DU145 cells assessed as accumulation at G2/M phase at 4 uM after 24 hrs by propidium iodide staining based FACS analysis (reference value: 16.38%); assay type: functional
HGC-27 = assay: Cytotoxicity against human HGC27 cells after 48 hrs by MTT assay; assay type: functional, cell-based; settings: HGC-27, 48 h; how it was run: as §2

**Q.** For `COc1cc2cc(Cn3cc(CN4C(=O)c5cccc6cccc(c56)C4=O)nn3)c3cc(OC)c(OC)cc3c2cc1OC`, which Activity (DU-145 [1]) is on record?
**A.** 73.32%

**Q.** What about the Activity (DU-145 [2]) of the same molecule?
**A.** Active

**Q.** What about the Activity (DU-145 [3]) of the same molecule?
**A.** 1.91%

**Q.** What about the Activity (DU-145 [4]) of the same molecule?
**A.** Active

**Q.** What about the Activity (Bos taurus) of the same molecule?
**A.** Active

**Q.** What about the Activity (DU-145 [5]) of the same molecule?
**A.** 20.46%

**Q.** What about the IC50 (4T1) of the same molecule?
**A.** 4.2 µM

**Q.** What about the Activity (DU-145 [6]) of the same molecule?
**A.** Dose-dependent effect

**Q.** And the Activity (DU-145 [7])?
**A.** Dose-dependent effect

**Q.** And the Activity (DU-145 [8])?
**A.** 6.37%

**Q.** And the Activity (DU-145 [9])?
**A.** 71.1%

**Q.** What about the IC50 (HeLa) of the same molecule?
**A.** 2.9 µM

**Q.** What about the Activity (DU-145 [10]) of the same molecule?
**A.** Active

**Q.** And the Activity (DU-145 [11])?
**A.** Active

**Q.** And the Activity (DU-145 [12])?
**A.** Active

**Q.** And the Activity (DU-145 [13])?
**A.** 7.64%

**Q.** What about the Activity (DU-145 [14]) of the same molecule?
**A.** Dose-dependent effect

**Q.** What about the Activity (DU-145 [15]) of the same molecule?
**A.** 4.4%

**Q.** What about the Activity (DU-145 [16]) of the same molecule?
**A.** 80.37%

**Q.** And the IC50 (MDA-MB-453)?
**A.** 5.1 µM

**Q.** And the IC50 (MDA-MB-231)?
**A.** 4.2 µM

**Q.** And the Activity (DU-145 [17])?
**A.** Active

**Q.** And the IC50 (PC-3)?
**A.** 8.5 µM

**Q.** What about the IC50 (DU-145 [18]) of the same molecule?
**A.** 1.5 µM

**Q.** And the Activity (DU-145 [19])?
**A.** Active

**Q.** What about the IC50 (A549) of the same molecule?
**A.** > 20 µM

**Q.** And the Activity (DU-145 [20])?
**A.** 16.71%

**Q.** What about the IC50 (BT-549) of the same molecule?
**A.** 3.7 µM

**Q.** What about the Activity (DU-145 [21]) of the same molecule?
**A.** Active

**Q.** What about the Activity (DU-145 [22]) of the same molecule?
**A.** 5.37%

**Q.** And the Activity (DU-145 [23])?
**A.** 88.62%

**Q.** What about the Activity (DU-145 [24]) of the same molecule?
**A.** 11.7%

**Q.** And the IC50 (HGC-27)?
**A.** 5.1 µM
